Measured values published in ChEMBL document CHEMBL1123230, “Synthesis and biological activities of dynorphin A analogues with opioid antagonist properties” (J Med Chem, 1986).

What was measured:
[1] = species on record: Cavia porcellus; assay: The compound was evaluated for the antagonistic activity against dynorphin A in guinea pig ileum; format: functional
Summary of the method: (§1)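 Isolated electrically stimulated organ (guinea pig ileum myenteric plexus-longitudinal muscle; rabbit vas deferens), run with a peptidase-inhibitor mixture, twitch contractions recorded. In the antagonism test, the peptide concentration was set to depress the twitch by 20-40%. Analogue tested up to 10 μM. Ke is the concentration reducing the effect of a double dynorphin A dose to that of a single dose. Mean ± SEM of at least four independent measurements.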

[2] = target: Kappa-type opioid receptor (Cavia porcellus, UniProt P41144); assay: Compound was evaluated for the inhibition of [3H]bremazocine binding to Opioid receptor kappa 1 in guinea pig cerebellum membrane homogenates.; format: cell membranes
Summary of the method: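 Guinea pig cerebellum crude membranes were incubated with [3H]bremazocine (0.5 nM) at 25 °C for 60 min with peptidase inhibitors. Values are the mean ± SEM of at least three independent observations.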

[3] = target: T1, Kappa-type opioid receptor (Homo sapiens, UniProt P41145); assay: Compound was evaluated for the agonistic activity against Opioid receptor kappa 1 in rabbit vas deferens.; format: functional, Oryctolagus cuniculus; settings: target entry is the homologue from another species
Summary of the method: (§2)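 Isolated organs (guinea pig ileum myenteric plexus-longitudinal muscle, hamster vas deferens, rabbit vas deferens) were electrically stimulated, and inhibition of the evoked twitch contractions was recorded. The bath held a peptidase inhibitor mixture. Peptides were tested up to 10 μM.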

[4] = target: Delta-type opioid receptor (Rattus norvegicus, UniProt P33533); assay: Compound was evaluated for the inhibition of [3H]DSLET([[3H]D-Ser2,Leu5,Thr6]enkephalin binding to Opioid receptor delta 1 in rat brain homogenates.; format: tissue-based
[5] = target: Delta-type opioid receptor (Rattus norvegicus) (UniProt P33533); assay: Hill coefficient value was measured against delta sites in rat brain homogenates; format: tissue-based
[6] = target: Mu-type opioid receptor (Rattus norvegicus) (UniProt P33535); assay: Hill coefficient value was measured against mu sites in rat brain homogenates; format: tissue-based
[7] = target: Kappa-type opioid receptor (Cavia porcellus) (UniProt P41144); assay: Hill coefficient value was measured against Opioid receptor kappa 1 in guinea pig cerebellum membrane homogenates; format: cell membranes
[8] = target: Mu-type opioid receptor (Cavia porcellus, UniProt P97266); assay: Compound was evaluated for the agonistic activity against Opioid receptor mu 1 in guinea pig ileum.; format: functional, tissue-based; summary of the method: as §2
[9] = species on record: Oryctolagus cuniculus; assay: The compound was evaluated for the antagonistic activity in rabbit vas deferens; format: functional; summary of the method: as §1
[10] = tested on: Delta-type opioid receptor; assay: Receptor selectivity index is the ratio of the apparent KI at delta opioid receptor over the apparent KI at the highest affinity site
Summary of the method: (§3)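 RSI is the apparent KI at the given site divided by the apparent KI at the highest-affinity site. KI values come from [3H]DAGO (μ) and [3H]DSLET (δ) binding in rat brain membranes and [3H]bremazocine (κ) binding in guinea pig cerebellum membranes, all at 25 °C with peptidase inhibitors.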

[11] = target: T1, Kappa-type opioid receptor; assay: Receptor selectivity index is the ratio of the apparent KI at kappa opioid receptor over the apparent KI at the highest affinity site; summary of the method: as §3
[12] = target: Mu-type opioid receptor (Rattus norvegicus, UniProt P33535); assay: Compound was evaluated for the inhibition of [3H]DAGO([[3H]D-Ala,MePhe4,Glyol5]enkephalin) binding to mu sites in rat brain homogenates.; format: tissue-based
[13] = species on record: Cavia porcellus; assay: The compound was evaluated for the antagonistic activity against DAGO (mu-receptor) in guinea pig ileum.; format: functional
[14] = tested on: Cricetinae gen. sp.; assay: The compound was evaluated for the antagonistic activity in hamster vas deferens; format: functional, Cricetulus griseus
Summary of the method: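 Agonist concentration chosen to depress twitch height by 20-40%. Ke is the peptide concentration that reduces the effect of a double agonist dose to that of a single dose. Peptide tested up to 10 μM. At least four independent measurements.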

Kappa-type opioid receptor (Cavia porcellus, UniProt P41144), sequence (P41144 whole entry): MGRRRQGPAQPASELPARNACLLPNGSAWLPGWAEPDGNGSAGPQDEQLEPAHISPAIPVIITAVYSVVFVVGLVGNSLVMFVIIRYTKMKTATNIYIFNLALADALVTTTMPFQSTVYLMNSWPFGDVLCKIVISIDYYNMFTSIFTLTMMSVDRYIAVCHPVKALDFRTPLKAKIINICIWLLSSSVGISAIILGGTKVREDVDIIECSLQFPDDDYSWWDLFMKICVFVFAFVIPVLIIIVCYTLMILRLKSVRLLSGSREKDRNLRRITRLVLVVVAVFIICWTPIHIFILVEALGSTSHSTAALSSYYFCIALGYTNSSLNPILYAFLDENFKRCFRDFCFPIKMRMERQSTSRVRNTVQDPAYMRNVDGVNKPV
Kappa-type opioid receptor (Cavia porcellus), sequence (P41144 whole entry): as above
T1 sequence (P41145 whole entry): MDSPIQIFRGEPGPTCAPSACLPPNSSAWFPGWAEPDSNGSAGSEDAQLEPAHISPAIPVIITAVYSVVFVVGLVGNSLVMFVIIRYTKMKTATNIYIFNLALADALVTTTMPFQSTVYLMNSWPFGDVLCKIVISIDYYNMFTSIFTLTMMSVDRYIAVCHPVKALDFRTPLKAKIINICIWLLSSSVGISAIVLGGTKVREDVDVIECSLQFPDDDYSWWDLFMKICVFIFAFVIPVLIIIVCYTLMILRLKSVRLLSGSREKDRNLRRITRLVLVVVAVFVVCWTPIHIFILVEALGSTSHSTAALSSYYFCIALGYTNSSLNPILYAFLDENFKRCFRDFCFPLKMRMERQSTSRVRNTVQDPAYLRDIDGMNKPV
Mu-type opioid receptor (Cavia porcellus, UniProt P97266), sequence (P97266 whole entry): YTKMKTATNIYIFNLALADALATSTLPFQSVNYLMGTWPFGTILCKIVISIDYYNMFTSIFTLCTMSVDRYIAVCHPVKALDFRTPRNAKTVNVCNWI
Delta-type opioid receptor (Rattus norvegicus, UniProt P33533), sequence (P33533 whole entry): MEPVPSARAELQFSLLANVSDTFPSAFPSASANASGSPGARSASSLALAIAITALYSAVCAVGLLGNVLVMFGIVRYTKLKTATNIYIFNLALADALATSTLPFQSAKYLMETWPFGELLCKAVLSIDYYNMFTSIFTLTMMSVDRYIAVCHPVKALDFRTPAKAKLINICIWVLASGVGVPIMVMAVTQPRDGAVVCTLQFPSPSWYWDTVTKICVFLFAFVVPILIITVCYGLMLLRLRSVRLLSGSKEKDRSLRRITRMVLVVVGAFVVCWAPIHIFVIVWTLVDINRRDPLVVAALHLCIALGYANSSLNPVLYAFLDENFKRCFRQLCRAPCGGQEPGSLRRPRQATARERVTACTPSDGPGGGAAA
Delta-type opioid receptor (Rattus norvegicus), sequence (P33533 whole entry): as above
Mu-type opioid receptor (Rattus norvegicus, UniProt P33535), sequence (P33535 whole entry): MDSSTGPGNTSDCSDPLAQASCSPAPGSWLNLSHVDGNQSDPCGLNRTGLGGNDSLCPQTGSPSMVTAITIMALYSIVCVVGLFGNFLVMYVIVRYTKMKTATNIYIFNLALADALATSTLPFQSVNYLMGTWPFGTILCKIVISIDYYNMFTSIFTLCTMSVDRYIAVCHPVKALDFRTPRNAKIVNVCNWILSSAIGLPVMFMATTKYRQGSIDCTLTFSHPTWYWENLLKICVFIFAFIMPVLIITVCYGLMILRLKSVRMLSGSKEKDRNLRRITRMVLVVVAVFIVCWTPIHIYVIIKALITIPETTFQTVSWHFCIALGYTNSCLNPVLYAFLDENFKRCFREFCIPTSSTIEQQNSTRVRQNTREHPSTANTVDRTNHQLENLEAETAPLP
Mu-type opioid receptor (Rattus norvegicus), sequence (P33535 whole entry): as above

CC(C)C[C@H](NC(=O)[C@H](Cc1ccccc1)NC(=O)CNC(=O)[C@@H](Cc1c[nH]c2ccccc12)NC(=O)[C@@H](N)Cc1ccc(O)cc1)C(=O)N[C@@H](CCCN=C(N)N)C(=O)N[C@@H](CCCN=C(N)N)C(=O)N[C@H](Cc1c[nH]c2ccccc12)C(=O)N[C@@H](CCCN=C(N)N)C(=O)N1CCC[C@@H]1C(=O)N[C@@H](CCCCN)C(=O)O
Ke [1]: 206 nM
Ki [2]: 153 nM
IC50 [3]: > 10000 nM
Ki [4]: 561 nM
Hill coefficient [5]: 0.72
Hill coefficient [6]: 1.15
Hill coefficient [7]: 0.83
IC50 [8]: 8890 nM
Ke [9]: 433 nM
Ratio [10]: 5.5
Ratio [11]: 1.5
Ki [12]: 103 nM

CC[C@H](C)[C@H](NC(=O)[C@H](CCCNC(=N)N)NC(=O)[C@H](CCCNC(=N)N)NC(=O)[C@H](CC(C)C)NC(=O)[C@H](Cc1ccccc1)NC(=O)CNC(=O)CNC(=O)[C@@H](N)Cc1ccc(O)cc1)C(=O)N[C@@H](CCCNC(=N)N)C(=O)N1CCC[C@H]1C(=O)N[C@@H](CCCCN)C(=O)N[C@@H](CC(C)C)C(=O)N[C@@H](CCCCN)C(=O)N[C@@H](Cc1c[nH]c2ccccc12)C(=O)N[C@@H](CC(=O)O)C(=O)N[C@@H](CC(N)=O)C(=O)N[C@@H](CCC(N)=O)C(=O)O
Ki [2]: 0.23 nM

CC[C@H](C)[C@H](NC(=O)[C@H](CCCNC(=N)N)NC(=O)[C@H](CCCNC(=N)N)NC(=O)[C@H](CC(C)C)NC(=O)[C@H](Cc1ccccc1)NC(=O)CNC(=O)CNC(=O)[C@@H](N)Cc1ccc(O)cc1)C(=O)N[C@@H](CCCNC(=N)N)C(=O)N1CCC[C@H]1C(=O)N[C@@H](CCCCN)C(=O)O [DYNORPHIN A (1-11)]
IC50 [3]: 13.1 nM

CC(C)C[C@H](NC(=O)[C@H](Cc1ccccc1)NC(=O)[C@@H](Cc1c[nH]c2ccccc12)NC(=O)CNC(=O)[C@@H](N)Cc1ccc(O)cc1)C(=O)N[C@@H](CCCN=C(N)N)C(=O)N[C@@H](CCCN=C(N)N)C(=O)N[C@H](Cc1c[nH]c2ccccc12)C(=O)N[C@@H](CCCN=C(N)N)C(=O)N1CCC[C@@H]1C(=O)N[C@@H](CCCCN)C(=O)O
Ke [13]: 40.5 nM
Ke [1]: 10.3 nM
Ke [14]: 1127 nM
Ki [2]: 19.6 nM
IC50 [3]: > 10000 nM
Ki [4]: 1040 nM
Hill coefficient [5]: 1.07
Hill coefficient [6]: 1.31
Hill coefficient [7]: 1.03
IC50 [8]: 222 nM
Ke [9]: 1127 nM
Ratio [10]: 53
Ratio [11]: 1
Ki [12]: 327 nM

CC(C)C[C@H](NC(=O)[C@H](Cc1ccccc1)NC(=O)CNC(=O)CNC(=O)[C@@H](N)Cc1ccc(O)cc1)C(=O)N[C@@H](CCCN=C(N)N)C(=O)N[C@@H](CCCN=C(N)N)C(=O)N[C@H](Cc1c[nH]c2ccccc12)C(=O)N[C@@H](CCCN=C(N)N)C(=O)N1CCC[C@@H]1C(=O)N[C@@H](CCCCN)C(=O)O
Ki [2]: 0.049 nM
IC50 [3]: 12.8 nM
Ki [4]: 5.43 nM
Hill coefficient [5]: 0.98
Hill coefficient [6]: 0.86
Hill coefficient [7]: 1
IC50 [8]: 2.84 nM
Ratio [10]: 110
Ratio [11]: 1
Ki [12]: 0.58 nM

NCCCC[C@H](NC(=O)[C@H]1CCCN1C(=O)[C@H](CCCN=C(N)N)NC(=O)[C@@H](Cc1c[nH]c2ccccc12)NC(=O)[C@H](CCCN=C(N)N)NC(=O)[C@H](CCCN=C(N)N)NC(=O)[C@@H](Cc1c[nH]c2ccccc12)NC(=O)[C@H](Cc1ccccc1)NC(=O)CNC(=O)CNC(=O)[C@@H](N)Cc1ccc(O)cc1)C(=O)O
Ke [13]: 13.9 nM
Ki [2]: 20.6 nM
IC50 [3]: > 10000 nM
Ki [4]: 303 nM
Hill coefficient [5]: 0.9
Hill coefficient [6]: 1.23
Hill coefficient [7]: 0.96
IC50 [8]: 69 nM
Ke [9]: 199 nM
Ratio [10]: 15
Ratio [11]: 1
Ki [12]: 20.3 nM

CC[C@H](C)[C@H](NC(=O)[C@H](CCCN=C(N)N)NC(=O)[C@H](CCCN=C(N)N)NC(=O)[C@H](CC(C)C)NC(=O)[C@H](Cc1ccccc1)NC(=O)CNC(=O)CNC(=O)[C@@H](N)Cc1ccc(O)cc1)C(=O)N[C@@H](CCCN=C(N)N)C(=O)N1CCC[C@H]1C(=O)N[C@@H](CCCCN)C(=O)N[C@@H](CC(C)C)C(=O)N[C@@H](CCCCN)C(=O)N[C@@H](Cc1c[nH]c2ccccc12)C(=O)N[C@@H](CC(=O)O)C(=O)N[C@@H](CC(N)=O)C(=O)N[C@@H](CCC(=O)O)C(=O)O
Hill coefficient [7]: 0.79

CC[C@H](C)[C@H](NC(=O)[C@H](CCCN=C(N)N)NC(=O)[C@H](CCCN=C(N)N)NC(=O)[C@H](CC(C)C)NC(=O)[C@H](Cc1ccccc1)NC(=O)CNC(=O)CNC(=O)[C@@H](N)Cc1ccc(O)cc1)C(=O)N[C@@H](CCCN=C(N)N)C(=O)N1CCC[C@@H]1C(=O)N[C@@H](CCCCN)C(=O)O
IC50 [3]: 12.1 nM

CC(C)C[C@H](NC(=O)[C@@H](Cc1c[nH]c2ccccc12)NC(=O)CNC(=O)CNC(=O)[C@@H](N)Cc1ccc(O)cc1)C(=O)N[C@@H](CCCN=C(N)N)C(=O)N[C@@H](CCCN=C(N)N)C(=O)N[C@H](Cc1c[nH]c2ccccc12)C(=O)N[C@@H](CCCN=C(N)N)C(=O)N1CCC[C@@H]1C(=O)N[C@@H](CCCCN)C(=O)O
Ke [13]: 249 nM
Ke [1]: 606 nM
Ki [2]: 73 nM
IC50 [3]: > 10000 nM
Ki [4]: 631 nM
Hill coefficient [5]: 0.92
Hill coefficient [6]: 1.06
Hill coefficient [7]: 0.85
IC50 [8]: > 10000 nM
Ke [9]: 1432 nM
Ratio [10]: 8.6
Ratio [11]: 1
Ki [12]: 142 nM

CC(C)C[C@H](NC(=O)[C@@H](Cc1c[nH]c2ccccc12)NC(=O)CNC(=O)[C@@H](Cc1c[nH]c2ccccc12)NC(=O)[C@@H](N)Cc1ccc(O)cc1)C(=O)N[C@@H](CCCN=C(N)N)C(=O)N[C@@H](CCCN=C(N)N)C(=O)N[C@H](Cc1c[nH]c2ccccc12)C(=O)N[C@@H](CCCN=C(N)N)C(=O)N1CCC[C@@H]1C(=O)N[C@@H](CCCCN)C(=O)O
Ke [13]: 83 nM
Ke [1]: 61 nM
Ki [2]: 23.8 nM
IC50 [3]: > 10000 nM
Ki [4]: 134 nM
Hill coefficient [5]: 0.86
Hill coefficient [6]: 0.89
Hill coefficient [7]: 0.85
IC50 [8]: > 10000 nM
Ke [9]: 293 nM
Ratio [10]: 5.6
Ratio [11]: 1
Ki [12]: 51.5 nM
